Reference: ChEMBL document CHEMBL5678818, “Discovery of potent SOS1 inhibitors that block RAS activation via disruption of the RAS-SOS1 interaction” (Proc Natl Acad Sci U S A, 2019)

What was measured:
NCI-H358 = assay: Antiproliferative activity against human NCI-H358 cells assessed as inhibition of cell viability incubated for 72 hrs by Cell Titer Glo assay; assay type: functional, cell-based; settings: NCI-H358, 72 h
Method in brief: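 NCI-H358 cells (KRAS G12C mutant) were sourced from ATCC.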

[1] = target: T1, Mitogen-activated protein kinase kinase kinase kinase 3 (Homo sapiens) (UniProt Q8IVH8); assay: Inhibition of MAP4K3 (unknown origin) assessed as residual activity at 1000 nM by KINOMEscan analysis relative to control
T1 sequence (whole entry): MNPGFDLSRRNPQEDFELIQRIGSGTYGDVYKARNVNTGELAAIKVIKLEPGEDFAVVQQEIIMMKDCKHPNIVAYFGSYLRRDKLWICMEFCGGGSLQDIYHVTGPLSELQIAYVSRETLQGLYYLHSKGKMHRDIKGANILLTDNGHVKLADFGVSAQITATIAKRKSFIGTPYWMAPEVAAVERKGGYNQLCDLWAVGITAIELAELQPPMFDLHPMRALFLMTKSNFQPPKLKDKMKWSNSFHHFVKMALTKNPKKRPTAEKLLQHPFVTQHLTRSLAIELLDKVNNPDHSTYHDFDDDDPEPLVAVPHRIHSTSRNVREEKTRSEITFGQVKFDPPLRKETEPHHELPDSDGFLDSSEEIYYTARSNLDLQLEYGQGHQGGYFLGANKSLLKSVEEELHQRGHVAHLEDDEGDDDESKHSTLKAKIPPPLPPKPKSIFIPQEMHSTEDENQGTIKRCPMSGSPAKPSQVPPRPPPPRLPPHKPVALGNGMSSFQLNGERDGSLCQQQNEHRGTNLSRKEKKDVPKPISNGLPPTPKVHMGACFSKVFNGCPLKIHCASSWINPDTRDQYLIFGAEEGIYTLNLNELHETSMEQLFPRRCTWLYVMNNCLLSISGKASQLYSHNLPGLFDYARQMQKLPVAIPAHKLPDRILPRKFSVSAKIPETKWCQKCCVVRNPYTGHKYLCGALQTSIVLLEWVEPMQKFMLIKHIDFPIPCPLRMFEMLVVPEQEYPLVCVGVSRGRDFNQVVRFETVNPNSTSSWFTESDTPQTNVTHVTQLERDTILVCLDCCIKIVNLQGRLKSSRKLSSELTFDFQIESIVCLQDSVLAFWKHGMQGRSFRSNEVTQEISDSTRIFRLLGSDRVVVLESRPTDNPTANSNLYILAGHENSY

[2] = target: T2, Serine/threonine-protein kinase TNNI3K (Homo sapiens) (UniProt Q59H18); assay: Inhibition of TNNI3K (unknown origin) assessed as residual activity at 1000 nM by KINOMEscan analysis relative to control
T2 sequence (whole entry): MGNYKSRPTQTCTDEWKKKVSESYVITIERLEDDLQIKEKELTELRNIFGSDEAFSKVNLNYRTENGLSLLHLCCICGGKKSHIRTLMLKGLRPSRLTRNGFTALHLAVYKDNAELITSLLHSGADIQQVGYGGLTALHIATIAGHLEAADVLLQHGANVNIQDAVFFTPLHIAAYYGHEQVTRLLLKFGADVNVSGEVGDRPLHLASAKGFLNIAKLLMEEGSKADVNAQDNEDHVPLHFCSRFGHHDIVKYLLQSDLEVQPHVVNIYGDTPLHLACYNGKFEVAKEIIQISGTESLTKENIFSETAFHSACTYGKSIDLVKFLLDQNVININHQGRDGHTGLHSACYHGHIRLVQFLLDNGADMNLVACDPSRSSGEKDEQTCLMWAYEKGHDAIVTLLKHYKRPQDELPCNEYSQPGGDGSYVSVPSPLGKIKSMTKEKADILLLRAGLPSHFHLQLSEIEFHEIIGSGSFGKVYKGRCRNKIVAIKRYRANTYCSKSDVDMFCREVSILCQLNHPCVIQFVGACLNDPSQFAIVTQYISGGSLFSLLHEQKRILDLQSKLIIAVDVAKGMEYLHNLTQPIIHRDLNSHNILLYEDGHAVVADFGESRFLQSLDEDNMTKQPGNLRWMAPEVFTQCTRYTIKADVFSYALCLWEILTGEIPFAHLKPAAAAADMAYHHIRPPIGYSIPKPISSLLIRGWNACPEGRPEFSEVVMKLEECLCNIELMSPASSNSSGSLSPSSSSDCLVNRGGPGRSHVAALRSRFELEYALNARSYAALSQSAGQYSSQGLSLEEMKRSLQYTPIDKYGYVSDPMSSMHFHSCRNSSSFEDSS

[3] = target: BMP-2-inducible protein kinase (Homo sapiens) (UniProt Q9NSY1); assay: Inhibition of BIKE (unknown origin) assessed as residual activity at 1000 nM by KINOMEscan analysis relative to control
Chain of BMP-2-inducible protein kinase (Homo sapiens) (Q9NSY1 whole entry, looked up): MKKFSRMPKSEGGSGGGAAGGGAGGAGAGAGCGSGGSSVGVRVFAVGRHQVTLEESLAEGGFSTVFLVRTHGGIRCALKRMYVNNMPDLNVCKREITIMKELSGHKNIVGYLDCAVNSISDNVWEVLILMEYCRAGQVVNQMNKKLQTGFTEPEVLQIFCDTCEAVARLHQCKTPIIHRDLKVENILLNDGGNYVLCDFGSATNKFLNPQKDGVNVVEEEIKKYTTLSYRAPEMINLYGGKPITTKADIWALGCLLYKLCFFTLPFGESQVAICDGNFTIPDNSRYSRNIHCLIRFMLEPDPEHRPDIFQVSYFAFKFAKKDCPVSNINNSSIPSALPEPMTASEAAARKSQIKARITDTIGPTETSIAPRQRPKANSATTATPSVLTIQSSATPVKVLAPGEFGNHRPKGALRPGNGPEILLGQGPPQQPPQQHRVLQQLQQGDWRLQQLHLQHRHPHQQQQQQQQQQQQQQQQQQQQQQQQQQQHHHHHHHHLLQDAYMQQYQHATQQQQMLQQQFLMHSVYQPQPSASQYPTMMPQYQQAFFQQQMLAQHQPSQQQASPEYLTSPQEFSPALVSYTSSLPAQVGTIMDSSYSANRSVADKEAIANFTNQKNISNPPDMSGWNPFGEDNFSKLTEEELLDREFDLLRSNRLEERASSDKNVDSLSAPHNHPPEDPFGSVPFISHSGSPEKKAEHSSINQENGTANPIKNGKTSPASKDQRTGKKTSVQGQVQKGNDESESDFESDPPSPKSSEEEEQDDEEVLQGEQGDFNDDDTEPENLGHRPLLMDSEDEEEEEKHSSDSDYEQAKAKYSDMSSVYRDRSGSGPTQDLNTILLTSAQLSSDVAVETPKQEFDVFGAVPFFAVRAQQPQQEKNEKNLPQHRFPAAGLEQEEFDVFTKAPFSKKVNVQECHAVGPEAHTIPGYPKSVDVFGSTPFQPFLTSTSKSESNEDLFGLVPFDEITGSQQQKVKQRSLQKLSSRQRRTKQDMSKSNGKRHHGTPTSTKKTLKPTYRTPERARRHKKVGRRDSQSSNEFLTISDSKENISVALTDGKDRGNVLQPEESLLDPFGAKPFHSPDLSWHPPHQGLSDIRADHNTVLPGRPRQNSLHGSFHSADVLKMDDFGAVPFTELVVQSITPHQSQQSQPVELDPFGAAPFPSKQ

[4] = system: Epidermal growth factor receptor (Homo sapiens), P00533 [L858R,T790M]; assay: Inhibition of EGFR L858R/T790M mutant (unknown origin) assessed as residual activity at 1000 nM by KINOMEscan analysis relative to control
[5] = system: Epidermal growth factor receptor (Homo sapiens), P00533 [UNDEFINED MUTATION]; assay: Inhibition of EGFR L747-T751del/Sins mutant (unknown origin) assessed as residual activity at 1000 nM by KINOMEscan analysis relative to control
[6] = target: Serine/threonine-protein kinase VRK2 (Homo sapiens) (UniProt Q86Y07); assay: Inhibition of VRK2 (unknown origin) assessed as residual activity at 1000 nM by KINOMEscan analysis relative to control
Chain of Serine/threonine-protein kinase VRK2 (Homo sapiens) (Q86Y07 whole entry): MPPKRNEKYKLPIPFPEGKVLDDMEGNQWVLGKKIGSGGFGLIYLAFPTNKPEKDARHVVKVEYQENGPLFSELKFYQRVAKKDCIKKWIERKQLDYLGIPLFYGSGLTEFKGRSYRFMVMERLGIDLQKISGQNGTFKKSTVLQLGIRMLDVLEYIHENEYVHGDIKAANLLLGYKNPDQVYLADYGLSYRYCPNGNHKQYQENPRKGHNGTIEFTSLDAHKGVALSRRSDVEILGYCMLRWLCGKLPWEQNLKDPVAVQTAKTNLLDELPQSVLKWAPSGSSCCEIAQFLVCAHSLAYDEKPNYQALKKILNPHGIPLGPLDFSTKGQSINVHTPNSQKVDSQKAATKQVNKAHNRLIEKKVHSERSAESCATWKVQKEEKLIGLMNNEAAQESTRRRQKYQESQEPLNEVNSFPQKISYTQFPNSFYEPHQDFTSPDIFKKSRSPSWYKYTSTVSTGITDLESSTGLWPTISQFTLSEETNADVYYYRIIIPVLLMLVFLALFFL

[7] = target: T3, Non-receptor tyrosine-protein kinase TNK1 (Homo sapiens) (UniProt Q13470); assay: Inhibition of TNK1 (unknown origin) assessed as residual activity at 1000 nM by KINOMEscan analysis relative to control
T3 sequence (whole entry): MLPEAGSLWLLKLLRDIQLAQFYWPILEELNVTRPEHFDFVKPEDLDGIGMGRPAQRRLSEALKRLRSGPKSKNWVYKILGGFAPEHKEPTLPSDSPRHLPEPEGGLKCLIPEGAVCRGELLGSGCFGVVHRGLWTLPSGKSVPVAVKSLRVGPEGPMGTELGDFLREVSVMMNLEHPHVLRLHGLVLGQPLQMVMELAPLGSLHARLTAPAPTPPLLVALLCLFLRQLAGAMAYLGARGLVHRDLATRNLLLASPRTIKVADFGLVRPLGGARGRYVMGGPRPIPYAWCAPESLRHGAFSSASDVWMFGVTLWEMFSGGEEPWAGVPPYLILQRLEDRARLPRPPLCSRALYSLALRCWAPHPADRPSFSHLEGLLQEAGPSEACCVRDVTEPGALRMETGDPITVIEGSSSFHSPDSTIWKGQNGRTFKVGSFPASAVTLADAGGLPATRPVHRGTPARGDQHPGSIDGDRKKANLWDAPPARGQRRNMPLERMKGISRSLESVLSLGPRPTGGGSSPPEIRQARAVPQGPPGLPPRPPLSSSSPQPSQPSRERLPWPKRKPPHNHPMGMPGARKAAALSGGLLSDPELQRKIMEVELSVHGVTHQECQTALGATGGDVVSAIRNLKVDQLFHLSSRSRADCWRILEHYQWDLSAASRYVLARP

`CNCc1ccccc1-c1csc([C@@H](C)Nc2nc(C)nc3cc(OC)c(OC)cc23)c1` [BAY-293] gave an IC50 (NCI-H358) of 3.48 µM.
For `COc1cc2nc(C)nc(N[C@H](C)c3cccc(-c4cn[nH]c4)c3)c2cc1OC`, the Activity [1] was 90%, the Activity [2] was 96% and the IC50 (NCI-H358) was 13.6 µM. For the same compound, the Activity [3] was 71%, the Activity [4] was 92% and the Activity [5] was 99%. For the same compound, the Activity [6] was 93% and the Activity [7] was 100%.
`COc1cc2ncnc(N[C@H](C)c3cccc4ccccc34)c2cc1OC` showed an Activity [1] of 100%, an Activity [2] of 100% and an Activity [3] of 100%. The Activity [4] was 74%, the Activity [5] was 5.8% and the Activity [6] was 81%. The Activity [7] was 100%.
